To fix the notation:
B1: tRNA (parent)
chain: GUUCCGUUGGCGUAAUGGUAACGCGUCUCCCUCCUAAGGAGAAGACUGCGGGUUCGAGUCCCGUACGGAACG

Variants at the floor of the assay were thinned out.

The variants in the data set derive from B1. Kind of data set: yeast fitness relative to wild type (ratio to wild type); higher = fitter; tRNA-Arg(CCU), competitive growth, 37 C, YPD. The procedure, abridged: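 Variants of the tRNA-Arg(CCU) gene, chemically synthesised with a 3% per-site mutation rate at 69 sites, were placed at the native genomic locus in Saccharomyces cerevisiae. The pooled strains were competed in YPD at 37°C for 24 hours in six parallel replicates. Gene amplicons from the start population and from each end population were read by 100-nucleotide paired-end sequencing. Darwinian fitness relative to wild type came from changes in genotype frequencies; genotypes needed ≥ 100 starting reads, and estimates < 0.5 were set to 0.5.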
GUUCCGUUGGCGUAAUGGUAACGCGUCUCCCUCCCAAGGAGAAGUCUGAGGGUUCGAGUCCCGUACGGAACG [U35C A45U C49A]: the yeast fitness was 0.594.

Consider GUUCCGUUGGCGUAAUGGUAACGCGUCUCCCUCCGAAGGAGAAGACUGCGGGUUCGAGUCUCGUACGGAACG [U35G C61U], for which the yeast fitness was 0.792.

Turning to GUUCCGUUGGCGUAAUGGUAACGCGUCUCCCUCCCAAGGAGAACACUGCGGGUUCGAGUCCCGUACGGAACG [U35C G44C], the yeast fitness amounted to 0.88.

In the case of GUUCCGUUGGCGUAAUGGUAACGCGUCUCCCUCCUCAGGAGGAGACUGCGGGUUCGAGUCACGUACGGAACG [A36C A42G C61A], the yeast fitness is no more than 0.5.

On to GUUCCGUUGGCGUAAUGGUAACGCGUCUCCCUCCCAAGGAGAAGACUGCGGGUUCGAGUCCUGUACGGAACG [U35C C62U], for which the yeast fitness is 0.882.

For the variant GUUCCGUUGGCGUAAUGGUAACGCGUCUCCCUCCGAAGGAGAAGACUGCGGGUUCGCGUCCCGUACGGACCG [U35G A57C A70C], the yeast fitness was no more than 0.5.

Consider GUUCCGUUGGCGUAAUGGUAACGCGUCUCCCUCCCAAGGAGAAGACUGCGGGUUCGAGACCCGUACGGACCG [U35C U59A A70C], for which the yeast fitness was no more than 0.5.

Regarding GUUCCGUUGGCGUAAUGGUAACGCGUCUCCCUCCUCAGGAGUAGACUGCGGGUUCGAGUCCCGUUCGGAACG [A36C A42U A65U], the yeast fitness is 0.647.

On to GUUCCGUUGGCGUAAUGGUAACGCGUCUCCCUCCCAAGGAGAAGAUUGCGGGUUCGAGUCCCGUACGGUACG [U35C C46U A69U], for which the yeast fitness is 0.832.

Take GUUCCGUUGGCGUAAUGGUAACGCGUCUCCCUCCGAAGGAGAAGUCUGCGGGUUCGAGUCCCGUACGGAACG [U35G A45U]: the yeast fitness was 0.589.

As to GUUCCGUUGGCGUAAUGGUAACGCGUCUCCCUCCGAAGGCGAAGACUGCGGGUUCGAGUCCGGUAGGGAACG [U35G A40C C62G C66G], the yeast fitness turned out to be 0.539.

For the variant GUUCCGUUGGCGUAAUGGUAACGCGUCUCCCUCCGAAGGAGAAGAUUGCGGGUUCGAGUCCCGUCCCGAACG [U35G C46U A65C G67C], the yeast fitness is no more than 0.5.

Consider GUUCCGUUGGCGUAAUGGUAACGCGUCUCCCUCCGAGGGAGAAGACUGUGGGUUCGAGUCCCGUACGGAACG [U35G A37G C49U], for which the yeast fitness was no more than 0.5.

Consider GUUCCGUUGGCGUAAUGGUAACGCGUCUCCCUCCUCAGGUGAAGAAUGCGGGUUCGAGUCCCGUACGCAACG [A36C A40U C46A G68C], for which the yeast fitness came to 0.584.

For the variant GUUCCGUUGGCGUAAUGGUAACGCGUCUCCCUCCCAAGGAGAAGACUGCGGGUUCGAAUUCCGUACGGAACG [U35C G58A C60U], the yeast fitness was no more than 0.5.

As for GUUCCGUUGGCGUAAUGGUAACGCGUCUCCCUCCUCAGGAGAUGACUGCGGGUUCGAGUCCCGUACGGAACG [A36C A43U], the yeast fitness was 0.575.

For GUUCCGUUGGCGUAAUGGUAACGCGUCUCCCUCCUCAGGAGAAGUCUGCGGGUUCGAGACCCGUACGGAACG [A36C A45U U59A], the yeast fitness was no more than 0.5.

With GUUCCGUUGGCGUAAUGGUAACGCGUCUCCCUCCCAAGGAGAAGACUGCGGGUUCGAGUCCCGUCCGGAACG [U35C A65C], the yeast fitness came to 0.807.

As to GUUCCGUUGGCGUAAUGGUAACGCGUCUCCCUCCGAAGGAGAUGAGUGCGGGCUCGAGUCCCGUACGGCACG [U35G A43U C46G U53C A69C], the yeast fitness was no more than 0.5.

Take GUUCCGUUGGCGUAAUGGUAACGCGUCUCCCUCCUCAGGAGUAGACUGCGGGUUCGAGUCCCGUACGGAACG [A36C A42U]: the yeast fitness came to 0.639.

GUUCCGUUGGCGUAAUGGUAACGCGUCUCCCUCCCAAGGAGAAGACUGCGGGUUUGAGUCCAGUACGGAACG [U35C C55U C62A]: the yeast fitness was 0.527.

With GUUCCGUUGGCGUAAUGGUAACGCGUCUCCCUCCCAAGGACAAGACUGCGGGUUCGAGUCCCGUCCGGAACG [U35C G41C A65C], the yeast fitness was no more than 0.5.

Take GUUCCGUUGGCGUAAUGGUAACGCGUCUCCCUCCGAAGGAGAAGACUGCGGGUUUGAGUCCCGUACGGAACG [U35G C55U]: the yeast fitness turned out to be 0.664.

Consider GUUCCGUUGGCGUAAUGGUAACGCGUCUCCCUCCUCAGGCGAAGACUGCGGGUUCGAGUCCCGUACGGAACG [A36C A40C], for which the yeast fitness was 0.572.

For the variant GUUCCGUUGGCGUAAUGGUAACGCGUCUCCCUCCCAAGGAGAAGACUGCGGGUUCGAGUCCCGUAGGGAACG [U35C C66G], the yeast fitness was 0.657.

Regarding GUUCCGUUGGCGUAAUGGUAACGCGUCUCCCUCCCAAGGAGAAGACUGCGGGUUCGAGUCCCGUAUGGAACG [U35C C66U], the yeast fitness turned out to be 0.781.

For GUUCCGUUGGCGUAAUGGUAACGCGUCUCCCUCCCAAGGAGAAGGCUGCGGGUUCGAGUCCAGUACGGAACG [U35C A45G C62A], the yeast fitness was no more than 0.5.

Regarding GUUCCGUUGGCGUAAUGGUAACGCGUCUCCCUCCCAAGGAGAAGACUGCGGCUUCGAGUCCCGUACCGAACG [U35C G52C G67C], the yeast fitness was 0.533.

As to GUUCCGUUGGCGUAAUGGUAACGCGUCUCCCUCCCAAGGAGAAAAGUGCCGGAUCGAGUCCCGUAAGGAACG [U35C G44A C46G G50C U53A C66A], the yeast fitness is no more than 0.5.

Regarding GUUCCGUUGGCGUAAUGGUAACGCGUCUCCCUCCUCAGGAGAAGCCUGUGGGUUGGAGUCCAGUACGAAACG [A36C A45C C49U C55G C62A G68A], the yeast fitness is no more than 0.5.

On to GUUCCGUUGGCGUAAUGGUAACGCGUCUCCCUCCGAAGGAGAAGACUGCGGGUUCGAGUCCCGUUCGGAACG [U35G A65U], for which the yeast fitness is 0.606.

With GUUCCGUUGGCGUAAUGGUAACGCGUCUCCCUCCCAAGGAGAAGACUGCGUGUUCGAGUCCCGUACGGAACG [U35C G51U], the yeast fitness stood at 0.527.

As for GUUCCGUUGGCGUAAUGGUAACGCGUCUCCCUCCGAAGGAGAAGACUGCGGGUUCGAGACCCGUACGGAACG [U35G U59A], the yeast fitness was 0.646.

Regarding GUUCCGUUGGCGUAAUGGUAACGCGUCUCCCUCCGAACGAGAAGACUGCGGGUUCGAGUCCCAUACGGAACG [U35G G38C G63A], the yeast fitness was no more than 0.5.

On to GUUCCGUUGGCGUAAUGGUAACGCGUCUCCCUCCGAAGGAGAAGACUGCGGGUUCGAGUCCGGUACGGAACG [U35G C62G], for which the yeast fitness turned out to be 0.597.

Turning to GUUCCGUUGGCGUAAUGGUAACGCGUCUCCCUCCGAAGGAGAAGACUGCGGGUUCGAGUCCUGUACGGAACG [U35G C62U], the yeast fitness was found to be 0.7.

Turning to GUUCCGUUGGCGUAAUGGUAACGCGUCUCCCUCCGAAGGAGAAGACUGCGGGUUCGAGUCCCGCUCGGAACG [U35G U64C A65U], the yeast fitness was no more than 0.5.
